Data on 1 compound can be found in ChEMBL document CHEMBL4270555, “Synthesis and biological evaluation of magnolol derivatives as melatonergic receptor agonists with potential use in depression” (Eur J Med Chem, 2018).

Activity calls are given as the source filed them. The calls are words filed in the database; no cut-off is given here.

The nature of data set [1]: Drug metabolism in Sprague-Dawley rat feces assessed as 5,5'-diallyl-2'-hydroxybiphenyl-2-yl hydrogen sulfate formation at 100 mg/kg, po by UPLC-IT-TOF-MS analysis. To be noted: in vivo. The class given is ADME, organism-based. The procedure, abridged:
(§1)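 Rats (n = 6) housed in metabolic cages received 100.0 mg/kg orally; controls received 0.5% CMC-Na. Plasma, urine and faeces were collected and analyzed by LC-IT-TOF-MS on a C18 column at 30 °C. Gradient 5–100% acetonitrile with 0.05% formic acid over 18 min at 0.2 mL/min; positive and negative ion MS/MS.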

Data set [2] is described as follows: Drug metabolism in Sprague-Dawley rat plasma assessed as 2'-hydroxy-5'-(1-hydroxyallyl)-5-propylbiphenyl-2-yl hydrogen sulfate formation at 100 mg/kg, po by UPLC-IT-TOF-MS analysis. The class given is ADME, organism-based. To be noted: in vivo. The method, boiled down: as §1
For data set [3], the system named is Mus musculus. The data set is described as follows: Increase in norepinephrine level in Kunming mouse thalamus at 40 mg/kg, po treated for 7 days by HPLC-ECD analysis. The format is functional, organism-based. The procedure, abridged:
(§2)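 Male Kunming mice (18–20 g) given vehicle or 40 mg/kg for 7 days, then killed by cervical dislocation. Frontal cortex, hippocampus, striatum, hypothalamus and thalamus dissected on ice, homogenized in ice-cold 0.2 M perchloric acid with 0.1 mM EDTA, centrifuged 15,000 rpm, 20 min, 4 °C. Supernatant analysed by HPLC-ECD at +0.50 V; phosphate/octanesulfonate mobile phase pH 3.0 with 12% methanol. Levels in ng/g, mean ± SEM.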

The next data set deals with Rattus norvegicus. Description: Toxicity in Sprague-Dawley rat assessed as change in gastrointestinal effects at 2000 mg/kg, po measured continuously for first 4 hrs followed by measured every hour for next 24 hrs and at 6 hrs intervals for following 48 hrs post dose. The format is organism-based. To be noted: in vivo. The method, boiled down: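 Followed OECD 425 in adult SD rats (180–220 g), three groups of six. Vehicle control received 0.5% CMC-Na orally; separate male and female groups received 2000 mg/kg orally. Endpoints observed: behaviour, breathing, cutaneous effects, sensory nervous system responses, gastrointestinal effects and deaths.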

The subject of data set [4] is Mus musculus. The data set is described as follows: Increase in ratio of 5-hydroxyindole-3-acetic acid to 5-hydroxytryptamine level in Kunming mouse frontal cortex at 40 mg/kg, po treated for 7 days by HPLC-ECD analysis. The class given is functional, organism-based. The procedure, abridged: as §2
Data set [5] is described as follows: Drug metabolism in Sprague-Dawley rat urine assessed as (2S,3S,4S,5R,6S)-3,4,5-trihydroxy-6-(5-(1-hydroxyallyl)-5'-(1-hydroxypropyl)-2'-((2S,3R,4S,5S,6R)-3,4,5-trihydroxy-6-(hydroxymethyl)tetrahydro-2H-pyran-2-yloxy)biphenyl-2-yloxy)tetrahydro-2H-pyran-2-carboxylic acid formation at 100 mg/kg, po by UPLC-IT-TOF-MS analysis. The format is ADME, organism-based. To be noted: in vivo. The procedure, abridged: (§3)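 Male/unspecified SD rats (n = 6) housed individually in metabolic cages, dosed orally at 100.0 mg/kg; controls given 0.5% CMC-Na orally. Plasma, urine and faeces collected. LC-IT-TOF-MS on C18 column at 30 °C, formic acid (0.05%) water/acetonitrile gradient 5–100% B over 18 min, 0.2 mL/min; positive and negative ion modes with automatic MS/MS.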

The nature of data set [6]: Drug metabolism in Sprague-Dawley rat feces assessed as 5'-(1-hydroxyallyl)-5-(1-hydroxypropyl)-2'-((2S,3R,4S,5S,6R)-3,4,5-trihydroxy-6-(hydroxymethyl)tetrahydro-2H-pyran-2-yloxy)biphenyl-2-yl hydrogen sulfate formation at 100 mg/kg, po by UPLC-IT-TOF-MS analysis. The class given is ADME, organism-based. To be noted: in vivo. The method, boiled down: as §1
Data set [7] in a line: Drug metabolism in Sprague-Dawley rat feces assessed as 5'-acryloyl-2'-hydroxy-5-propionylbiphenyl-2-yl hydrogen sulfate formation at 100 mg/kg, po by UPLC-IT-TOF-MS analysis. The format is ADME, organism-based. To be noted: in vivo. The procedure, abridged: as §1
Data set [8] is described as follows: Drug metabolism in Sprague-Dawley rat feces assessed as 5'-(1-hydroxyallyl)-5-propyl-2'-((2S,3R,4S,5S,6R)-3,4,5-trihydroxy-6-(hydroxymethyl)tetrahydro-2H-pyran-2-yloxy)biphenyl-2-yl hydrogen sulfate formation at 100 mg/kg, po by UPLC-IT-TOF-MS analysis. The format is ADME, organism-based. To be noted: in vivo. The procedure, abridged: as §1
Data set [9] is described as follows: Drug metabolism in Sprague-Dawley rat plasma assessed as 5,5'-diallyl-2'-hydroxybiphenyl-2-yl hydrogen sulfate formation at 100 mg/kg, po by UPLC-IT-TOF-MS analysis. The format is ADME, organism-based. To be noted: in vivo. The method, boiled down: as §3
Data set [10] is described as follows: Drug metabolism in Sprague-Dawley rat feces assessed as (2S,3S,4S,5R,6S)-3,4,5-trihydroxy-6-(5-(1-hydroxyallyl)-5'-(2-hydroxypropyl)-2'-methoxybiphenyl-2-yloxy)tetrahydro-2H-pyran-2-carboxylic acid formation at 100 mg/kg, po by UPLC-IT-TOF-MS analysis. The format is ADME, organism-based. To be noted: in vivo. The method, boiled down: as §1
The test system of data set [11] is Mus musculus. Description: Toxicity in Kunming mouse assessed as effect in spontaneous locomotor activity by measuring total distance travelled at 10 to 40 mg/kg, po by open field test. The format is organism-based. To be noted: in vivo. The procedure, abridged: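 Male Kunming mice, 18–20 g, group-housed at 22 ± 2 °C on 12 h light/dark, given oral doses of 10, 20 or 40 mg/kg before behavioural testing. Each animal placed in the centre of a black open-field box (24 × 24 × 40 cm) for 30 s adaptation, then explored freely for 6 min. Line crossings and distance recorded. Mean ± SEM, n = 10.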

Data set [12] in a line: Drug metabolism in Sprague-Dawley rat plasma assessed as 5'-(1-hydroxyallyl)-5-propyl-2'-((2S,3R,4S,5S,6R)-3,4,5-trihydroxy-6-(hydroxymethyl)tetrahydro-2H-pyran-2-yloxy)biphenyl-2-yl hydrogen sulfate formation at 100 mg/kg, po by UPLC-IT-TOF-MS analysis. The format is ADME, organism-based. To be noted: in vivo. The procedure, abridged: as §1
A short description of data set [13]: Drug metabolism in Sprague-Dawley rat feces assessed as 1-(2'-hydroxy-5'-(1-hydroxyallyl)-6-((2S,3R,4S,5S,6R)-3,4,5-trihydroxy-6-(hydroxymethyl)tetrahydro-2H-pyran-2-yloxy)biphenyl-3-yl)prop-2-en-1-one formation at 100 mg/kg, po by UPLC-IT-TOF-MS analysis. The format is ADME, organism-based. To be noted: in vivo. The procedure, abridged: as §1
In data set [14] the test system is Mus musculus. The data set is described as follows: Increase in ratio of 3,4-dihydroxyphenylacetic acid and 4-hydroxy-3-methoxyphenylacetic acid to dopamine level in Kunming mouse thalamus at 40 mg/kg, po treated for 7 days by HPLC-ECD analysis. The format is functional, organism-based. The method, boiled down:
as §2

Data set [15] can be described thus: Drug metabolism in Sprague-Dawley rat plasma assessed as (2R,2'R,3S,3'S,4S,4'S,5R,5'R,6S,6'S)-6,6'-(5,5'-diallylbiphenyl-2,2'-diyl)bis(oxy)bis(2-(hydroxymethyl)tetrahydro-2H-pyran-3,4,5-triol) formation at 100 mg/kg, po by UPLC-IT-TOF-MS analysis. To be noted: in vivo. The format is ADME, organism-based. The procedure, abridged:
as §1

In data set [16] the test system is Mus musculus. Description: Antidepressant activity in Kunming mouse assessed as decrease in immobility duration at 40 mg/kg, po by forced swim test relative to control. The class given is functional. Set-up: scale not given: the % may be the effect or the level left. The procedure, abridged:
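Male Kunming mice (18–20 g) given 10, 20 or 40 mg/kg orally; fluoxetine and agomelatine 20 mg/kg as references. Each mouse swam 6 min in a cylinder (25 × 15 cm) holding 10 cm of water at 25 ± 1 °C. Immobility over the last 4 min was scored by video tracking; n = 10, mean ± SEM versus vehicle.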

`C=CCc1ccc(O)c(-c2cc(CC=C)ccc2O[C@@H]2O[C@H](CO)[C@@H](O)[C@H](O)[C@H]2O)c1`: the Drug metabolism entry in data set [1] is recorded as “Metabolite_Detected”; in data set [2] it was “Metabolite_Notdetected”; in data set [5] it was “Metabolite_Detected”; in [6], “Metabolite_Notdetected”; in data set [7], “Metabolite_Notdetected”; in data set [8], “Metabolite_Detected”. In addition, the Drug metabolism result in data set [9], in [10], in data set [12], in data set [13] and in [15] was “Metabolite_Notdetected” throughout. Moreover, the result in the data set on Mus musculus [3], in the data set with Mus musculus [4] and in the data set on Mus musculus [14] was Active. The Activity result in the data set with Rattus norvegicus was “Non-Toxic”; in the data set on Mus musculus [11], “Non-Toxic”; in the data set on Mus musculus [16], 37.66%.
